Test results: ChEMBL document CHEMBL3286171 (Eur J Med Chem, 2014)
Calls of active or inactive are those of the source. The rule behind the calls is not given here.

Assays:
[1] = target: T1, Amine oxidase [flavin-containing] A (Rattus norvegicus, UniProt P21396); assay: Inhibition of MAO-A in rat liver homogenate using [14C]-5HT as substrate preincubated for 30 mins followed by substrate addition measured after 20 mins by liquid scintillation counting analysis; type: tissue-based
T1 sequence (P21396 whole entry): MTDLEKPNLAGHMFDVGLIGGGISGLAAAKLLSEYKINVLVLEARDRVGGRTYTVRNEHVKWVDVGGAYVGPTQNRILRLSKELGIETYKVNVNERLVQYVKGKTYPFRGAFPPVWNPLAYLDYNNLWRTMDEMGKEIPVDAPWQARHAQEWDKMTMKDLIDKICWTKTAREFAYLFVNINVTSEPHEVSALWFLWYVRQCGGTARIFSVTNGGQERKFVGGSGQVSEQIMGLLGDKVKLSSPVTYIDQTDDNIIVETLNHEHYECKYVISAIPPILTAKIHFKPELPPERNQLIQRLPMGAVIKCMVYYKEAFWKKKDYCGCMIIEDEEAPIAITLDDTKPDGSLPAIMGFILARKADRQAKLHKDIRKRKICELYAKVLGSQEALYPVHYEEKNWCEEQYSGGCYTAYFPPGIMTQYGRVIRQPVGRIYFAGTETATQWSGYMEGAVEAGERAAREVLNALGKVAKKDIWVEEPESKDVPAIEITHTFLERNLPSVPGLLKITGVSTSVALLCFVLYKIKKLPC
How it was run: (§1)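 MAO source was rat liver homogenate. Enzyme pre-incubated 30 min with a range of inhibitor concentrations in 50 mM phosphate buffer, pH 7.4. Substrates: MAO A, 100 μM [14C]-5-HT (0.5 mCi/mmol), reaction 20 min; MAO B, 20 μM [14C]-PEA (2.5 mCi/mmol), reaction 4 min. Final volume 225 μl.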

[2] = Effective permeability across human intestinal membrane by Ussing chamber technique
[3] = Protein binding in plasma (unknown origin)
Acetylcholinesterase = Acetylcholinesterase (Electrophorus electricus, UniProt O42275); assay: Inhibition of electric eel AChE using acetylthiocholine iodide as substrate preincubated for 20 mins followed by substrate addition measured after 5 mins by Ellman's method
[4] = target: T2, Amine oxidase [flavin-containing] B (Rattus norvegicus, UniProt P19643); assay: Inhibition of MAO-B in rat liver homogenate using [14C]-phenylethylamine as substrate preincubated for 30 mins followed by substrate addition measured after 4 mins by liquid scintillation counting analysis; type: tissue-based; how it was run: as §1
T2 sequence (P19643 whole entry): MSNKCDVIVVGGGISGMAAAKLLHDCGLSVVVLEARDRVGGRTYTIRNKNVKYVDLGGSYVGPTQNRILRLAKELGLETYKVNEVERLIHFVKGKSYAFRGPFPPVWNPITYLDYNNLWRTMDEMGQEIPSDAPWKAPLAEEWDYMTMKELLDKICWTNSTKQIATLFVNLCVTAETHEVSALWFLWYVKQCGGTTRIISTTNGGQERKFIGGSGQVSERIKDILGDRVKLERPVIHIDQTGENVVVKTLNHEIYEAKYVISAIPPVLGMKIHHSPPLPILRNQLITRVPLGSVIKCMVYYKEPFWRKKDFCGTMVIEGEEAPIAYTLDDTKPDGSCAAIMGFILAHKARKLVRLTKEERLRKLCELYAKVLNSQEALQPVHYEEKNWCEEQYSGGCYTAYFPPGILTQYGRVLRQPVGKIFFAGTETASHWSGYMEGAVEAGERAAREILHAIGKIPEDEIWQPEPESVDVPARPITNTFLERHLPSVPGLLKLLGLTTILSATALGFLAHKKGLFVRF

[5] = Permeability in human Caco2 cells; settings: Caco-2
[6] = Drug absorption in human intestine
Cholinesterase = Cholinesterase (Equus caballus, UniProt P81908); assay: Inhibition of equine serum BuChE using butyrylthiocholine iodide as substrate preincubated for 20 mins followed by substrate addition measured after 25 mins by Ellman's method
How it was run: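 Ellman-type colorimetric assay in 0.1 M phosphate buffer pH 8.0 with 0.05 U/mL BuChE and 0.35 mM DTNB. Serial inhibitor dilutions pre-incubated with the mix for 20 min, then butyrylthiocholine iodide added (final 0.5 mM). […] At least three experiments in triplicate, mean ± SEM.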

[7] = Apparent permeability in MDCK cells; settings: dog
[8] = Metal chelating activity assessed as compound concentration required for copper complex formation after 5 mins by UV-Vis spectrometric analysis; type: physicochemical
How it was run: (§2)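 UV-Vis spectra (220-300 nm) recorded in distilled water at room temperature in 1 cm quartz cells. Ligand at 10 μM with increasing CuSO4, Fe2(SO4)3 or ZnSO4. Incubation times: Cu(II) 5 min, Zn(II) 1 h, Fe(III) overnight. Stoichiometry found by Job's method, plotting absorbance at 257 nm against ligand mole fraction.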

[9] = target: T2, Amine oxidase [flavin-containing] B; assay: Inhibition of MAO-B in rat liver homogenate preincubated for 30 mins; type: tissue-based
How it was run: (§3)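 Rat liver homogenate as the MAO source. The enzyme is pre-incubated 30 min with several inhibitor concentrations in 50 mM phosphate buffer, pH 7.4. […] Mean ± SEM of at least three experiments in quadruplicate.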

[10] = target: T1, Amine oxidase [flavin-containing] A; assay: Inhibition of MAO-A in rat liver homogenate preincubated for 30 mins; type: tissue-based; how it was run: as §3
[11] = target: T1, Amine oxidase [flavin-containing] A; assay: Irreversible inhibition of MAO-A in rat liver homogenate assessed as recovery of enzyme activity at 10 uM preincubated for 30 mins followed by centrifugation and washing with PBS buffer; type: tissue-based
How it was run: (§4)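 Enzyme pre-incubated 30 min at 37 °C with inhibitor: 10 μM (MAO A) or 20 μM (MAO B). […] Three cycles of washing in 50 mM phosphate buffer pH 7.4 and centrifugation at 25,000 g, 10 min, 4 °C. Protein measured by Bradford; activity then assayed by the radiometric method. Six independent experiments in triplicate; Kruskal-Wallis analysis.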

[12] = Metal chelating activity assessed as compound concentration required for zinc complex formation after 1 hr by UV-Vis spectrometric analysis; type: physicochemical; how it was run: as §2
[13] = target: T1, Amine oxidase [flavin-containing] A; assay: Inhibition of MAO-A in rat liver homogenate; type: tissue-based; how it was run: as §3
[14] = target: T2, Amine oxidase [flavin-containing] B; assay: Inhibition of MAO-B in rat liver homogenate; type: tissue-based; how it was run: as §3
[15] = Hepatotoxicity in human HepG2 cells assessed as cell viability at 1000 uM by MTT assay relative to control; type: toxicity, cell-based; settings: read-out: Activity
[16] = Hepatotoxicity in human HepG2 cells assessed as cell viability at 3 uM by MTT assay relative to control; type: toxicity, cell-based; settings: read-out: Activity
[17] = Hepatotoxicity in human HepG2 cells assessed as cell viability at 1 uM by MTT assay relative to control; type: toxicity, cell-based; settings: read-out: Activity
[18] = Hepatotoxicity in human HepG2 cells assessed as cell viability at 300 uM by MTT assay relative to control; type: toxicity, cell-based; settings: read-out: Activity
[19] = Hepatotoxicity in human HepG2 cells assessed as cell viability at 10 uM by MTT assay relative to control; type: toxicity, cell-based; settings: read-out: Activity
[20] = target: Acetylcholinesterase (Electrophorus electricus) (UniProt O42275); assay: Mixed-type inhibition of electric eel AChE using acetylthiocholine iodide as substrate at 0.5 to 5 uM by Lineweaver-Burk plot analysis
[21] = Hepatotoxicity in human HepG2 cells assessed as cell viability at 100 uM by MTT assay relative to control; type: toxicity, cell-based; settings: read-out: Activity
Mus musculus [22] = assay: Cognitive enhancing effect in C57BL/6J mouse assessed as reversal of scopolamine-induced long-term memory deficit by measuring increase in latency time during probe session at 35 mg/kg, iv administered 90 mins prior to scopolamine-challenge measured after 24 hrs by passive avoidance test; type: functional, organism-based; parameters: dose 35 mg/kg
Mus musculus [23] = assay: Cognitive enhancing effect in C57BL/6J mouse assessed as reversal of scopolamine-induced long-term memory deficit by measuring latency time during training session at 35 mg/kg, iv administered 90 mins prior to scopolamine-challenge measured after 24 hrs by passive avoidance test; type: functional, organism-based; parameters: dose 35 mg/kg
[24] = Metal chelating activity assessed as compound concentration required for ferric ion complex formation by UV-Vis spectrometric analysis; type: physicochemical; how it was run: as §2
[25] = Hepatotoxicity in human HepG2 cells assessed as cell viability at 30 uM by MTT assay relative to control; type: toxicity, cell-based; settings: read-out: Activity
[26] = target: T2, Amine oxidase [flavin-containing] B; assay: Irreversible inhibition of MAO-B in rat liver homogenate assessed as recovery of enzyme activity at 20 uM preincubated for 30 mins followed by centrifugation and washing with PBS buffer; type: tissue-based; how it was run: as §4
Mus musculus [27] = assay: Cognitive enhancing effect in C57BL/6J mouse assessed as reversal of scopolamine-induced long-term memory deficit by measuring increase in latency time during probe session at 1 mg/kg, iv administered 90 mins prior to scopolamine-challenge measured after 24 hrs by passive avoidance test; type: functional, organism-based; parameters: dose 1 mg/kg
Mus musculus [28] = assay: Cognitive enhancing effect in C57BL/6J mouse assessed as reversal of scopolamine-induced long-term memory deficit by measuring latency time during training session at 1 mg/kg, iv administered 90 mins prior to scopolamine-challenge measured after 24 hrs by passive avoidance test; type: functional, organism-based; parameters: dose 1 mg/kg

Sequence of Cholinesterase (P81908 whole entry): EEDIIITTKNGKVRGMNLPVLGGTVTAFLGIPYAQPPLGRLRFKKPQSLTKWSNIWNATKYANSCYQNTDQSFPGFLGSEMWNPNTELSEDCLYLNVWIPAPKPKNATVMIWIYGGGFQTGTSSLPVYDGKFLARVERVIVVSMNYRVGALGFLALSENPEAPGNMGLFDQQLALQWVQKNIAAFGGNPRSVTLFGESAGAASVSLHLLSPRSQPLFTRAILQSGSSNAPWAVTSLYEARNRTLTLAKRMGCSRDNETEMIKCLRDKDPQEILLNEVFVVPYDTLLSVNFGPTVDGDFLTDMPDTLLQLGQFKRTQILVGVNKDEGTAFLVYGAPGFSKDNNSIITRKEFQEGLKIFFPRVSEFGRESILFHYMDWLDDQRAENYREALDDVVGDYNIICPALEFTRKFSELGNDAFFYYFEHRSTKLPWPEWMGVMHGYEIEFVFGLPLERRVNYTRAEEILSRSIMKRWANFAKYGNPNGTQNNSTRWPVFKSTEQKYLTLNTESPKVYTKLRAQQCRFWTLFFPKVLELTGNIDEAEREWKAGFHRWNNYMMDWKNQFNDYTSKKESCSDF
Sequence of Acetylcholinesterase (O42275 whole entry): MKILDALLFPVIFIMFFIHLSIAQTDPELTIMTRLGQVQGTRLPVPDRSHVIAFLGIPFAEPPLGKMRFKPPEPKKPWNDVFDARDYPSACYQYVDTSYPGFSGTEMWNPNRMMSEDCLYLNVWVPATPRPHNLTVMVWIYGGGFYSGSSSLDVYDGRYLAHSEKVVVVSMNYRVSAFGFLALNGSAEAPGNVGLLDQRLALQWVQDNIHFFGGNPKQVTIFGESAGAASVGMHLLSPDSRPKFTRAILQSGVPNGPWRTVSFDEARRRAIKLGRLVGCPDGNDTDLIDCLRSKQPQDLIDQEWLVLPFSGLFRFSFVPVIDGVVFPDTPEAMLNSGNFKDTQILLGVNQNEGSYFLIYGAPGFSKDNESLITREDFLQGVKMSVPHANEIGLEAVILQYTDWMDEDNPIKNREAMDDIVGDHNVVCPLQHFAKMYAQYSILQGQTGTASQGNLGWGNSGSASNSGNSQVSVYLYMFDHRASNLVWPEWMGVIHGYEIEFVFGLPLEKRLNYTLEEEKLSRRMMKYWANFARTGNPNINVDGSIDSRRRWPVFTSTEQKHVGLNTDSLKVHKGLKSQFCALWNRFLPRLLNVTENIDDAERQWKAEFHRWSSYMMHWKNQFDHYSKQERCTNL
Sequence of Acetylcholinesterase (Electrophorus electricus) (O42275 24-633 limits assumed): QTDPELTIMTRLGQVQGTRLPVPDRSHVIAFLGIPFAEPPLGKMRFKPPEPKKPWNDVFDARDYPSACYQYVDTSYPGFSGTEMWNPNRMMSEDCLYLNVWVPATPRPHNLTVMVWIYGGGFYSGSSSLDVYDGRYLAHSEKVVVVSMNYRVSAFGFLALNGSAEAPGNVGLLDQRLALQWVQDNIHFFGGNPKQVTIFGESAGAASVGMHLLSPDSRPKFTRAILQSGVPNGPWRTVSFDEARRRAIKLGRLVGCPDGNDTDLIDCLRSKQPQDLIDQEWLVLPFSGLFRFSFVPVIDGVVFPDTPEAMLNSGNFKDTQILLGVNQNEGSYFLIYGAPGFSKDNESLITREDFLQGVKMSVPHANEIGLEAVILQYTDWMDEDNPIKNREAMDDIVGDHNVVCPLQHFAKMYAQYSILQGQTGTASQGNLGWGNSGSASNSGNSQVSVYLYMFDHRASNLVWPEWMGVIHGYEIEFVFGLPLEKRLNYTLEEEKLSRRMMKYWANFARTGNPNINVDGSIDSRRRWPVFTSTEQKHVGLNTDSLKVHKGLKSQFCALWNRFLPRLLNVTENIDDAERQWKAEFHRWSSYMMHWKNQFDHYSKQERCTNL

| Compound | Papp [2] | fraction unbound [3] | IC50 (Acetylcholinesterase) | Papp [5] | Fa [6] | Papp [7] | further results |
| --- | --- | --- | --- | --- | --- | --- | --- |
| C#CCN(Cc1ccc(O)c2ncccc12)C1CCN(Cc2ccccc2)CC1 | 447 ×10⁻⁶ cm/s | 0.273 | ≥ 100 µM | 4.57 ×10⁻⁶ cm/s | 96.8% | 35.1 ×10⁻⁶ cm/s | IC50 [1]: ≥ 100 µM; IC50 [4]: ≥ 100 µM; IC50 (Cholinesterase): ≥ 100 µM |
| C#CCN(Cc1ccc(O)c2ncccc12)CC1CCN(Cc2ccccc2)CC1 | 499 ×10⁻⁶ cm/s | 0.236 | – | 5.23 ×10⁻⁶ cm/s | 96.8% | 32.6 ×10⁻⁶ cm/s | – |
| C#CCN(CCC1CCN(Cc2ccccc2)CC1)Cc1ccc(O)c2ncccc12 | 559 ×10⁻⁶ cm/s | 0.229 | – | 5.44 ×10⁻⁶ cm/s | 96.9% | 31.3 ×10⁻⁶ cm/s | – |
| C#CCN(CCCC1CCN(Cc2ccccc2)CC1)Cc1ccc(O)c2ncccc12 | 624 ×10⁻⁶ cm/s | 0.226 | – | 5.41 ×10⁻⁶ cm/s | 96.9% | 30.2 ×10⁻⁶ cm/s | – |
| C#CCN(C)Cc1ccc(O)c2ncccc12 | 250 ×10⁻⁶ cm/s | 0.31 | ≥ 100 µM | 4.29 ×10⁻⁶ cm/s | 95.9% | 42.9 ×10⁻⁶ cm/s | IC50 [1]: 0.057 µM; IC50 [4]: 1.5 µM |
| C#CCN(Cc1ccc(O)c2ncccc12)C(C#N)C1CCN(Cc2ccccc2)CC1 (racemic) | 336 ×10⁻⁶ cm/s | 0.197 | – | 4.93 ×10⁻⁶ cm/s | 96.8% | 34.8 ×10⁻⁶ cm/s | – |
| C#CCN(Cc1ccc(O)c2ncccc12)C(C#N)CC1CCN(Cc2ccccc2)CC1 (racemic) | 375 ×10⁻⁶ cm/s | 0.216 | – | 5.2 ×10⁻⁶ cm/s | 96.9% | 32.2 ×10⁻⁶ cm/s | – |
| C#CCN(Cc1ccc(O)c2ncccc12)C(C#N)CCC1CCN(Cc2ccccc2)CC1 (racemic) | 418 ×10⁻⁶ cm/s | 0.2 | 1.8 µM | 5.44 ×10⁻⁶ cm/s | 97% | 30.6 ×10⁻⁶ cm/s | Activity [8]: 0.65 mole fraction; IC50 [9]: 8.3 µM; IC50 [10]: 3.8 µM; inhibition (INH) [11]: Active; Activity [12]: 0.65 mole fraction; inhibition (INH) [13]: Dose-dependent effect; inhibition (INH) [14]: Dose-dependent effect; viability at 1000 µM [15]: 51.5%; viability at 3 µM [16]: 94.8%; viability at 1 µM [17]: 98.4%; viability at 300 µM [18]: 71.4%; viability at 10 µM [19]: 94.4%; inhibition [20]: Active; viability at 100 µM [21]: 85.6%; Activity (Mus musculus [22]): Active; Activity (Mus musculus [23]): inactive; Activity [24]: 0.5 mole fraction; viability at 30 µM [25]: 92.4%; inhibition (INH) [26]: Active; IC50 (Cholinesterase): 1.6 µM |
| C#CCN(C)CCCOc1ccc(Cl)cc1Cl [CLORGILINE] | – | – | ≥ 500 µM | – | – | – | IC50 (Cholinesterase): ≥ 500 µM |
| COc1cc2c(cc1OC)C(=O)C(CC1CCN(Cc3ccccc3)CC1)C2 (configuration not stated) [DONEPEZIL] | – | 0.154 | – | – | 98% | – | viability at 1000 µM [15]: 40.9%; Activity (Mus musculus [27]): Active; viability at 3 µM [16]: 97%; viability at 1 µM [17]: 98.6%; viability at 300 µM [18]: 53.4%; viability at 10 µM [19]: 92.4%; Activity (Mus musculus [28]): inactive; viability at 100 µM [21]: 80%; viability at 30 µM [25]: 83.5% |
| C#CCN(C)[C@H](C)Cc1ccccc1 [SELEGILINE] | – | – | ≥ 500 µM | – | – | – | – |
